Structures are written as SMILES.

Usually EC50 stands for the concentration at which the effect is half-maximal.

A short description of assay [1]: Cytotoxicity against human INA-6 cells assessed as viable fractions using annexin V-FITC/propidium iodide staining by flow cytometry. It is filed as functional, cell-based. In short, it runs like this:
(§1)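 Human multiple myeloma INA-6 cells or mononuclear cells from peripheral blood of healthy donors exposed to a range of compound concentrations. Viable fraction taken as annexin V/PI double-negative cells; EC50 derived.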
On the technique in general: A flow cytometer gives signals particle by particle.

Another assay relates to PBMC. Kind of assay: Cytotoxicity against human PBMC cells assessed as viable fractions using annexin V-FITC/propidium iodide staining by flow cytometry. It is filed as cell-based. The essentials: as §1

Turning to `CC1=CC(=O)c2c(O)cccc2C1=O` [PLUMBAGIN], the EC50 (in assay [1]; in the assay with PBMC) was 0.8 µM in each case. `CC1=C(O)C(=O)c2c(ccc(O[C@@H]3O[C@H](CO)[C@@H](O)[C@H](O)[C@H]3O)c2O)C1=O` [DIONCOQUINONE A]: in assay [1], the EC50 was determined as 29 µM. For the compound `CC1=C(O)C(=O)c2c(O)cccc2C1=O` [DROSERONE], the EC50 in assay [1] was over 100 µM. `COc1cccc2c1C(=O)C=C(C)C2=O`: the EC50 in assay [1] turned out to be 4 µM; with PBMC, 16 µM. For the compound `COc1ccc2c(c1OC)C(=O)C=C(C)C2=O`, the EC50 in assay [1] amounted to 15 µM; in the assay on PBMC, 13 µM.

On to `CC1=C(O)C(=O)c2cc(O)ccc2C1=O`, for which the EC50 in assay [1] was over 100 µM. The same measure, in the same setting: the same measure for `COc1ccc2c(c1O)C(=O)C(O)=C(C)C2=O`: over 100 µM. Same read-out and setting: in the case of `CC1=C(O)C(=O)c2c(ccc(O)c2O)C1=O` [DIONCOQUINONE B] it was 11 µM; in that of `COc1cc2c(c(OC)c1OC)C(=O)C(O)=C(C)C2=O`, over 100 µM. In the case of `COc1cc2c(cc1OC)C(=O)C(C)=CC2=O`, the EC50 in assay [1] came to 6 µM; in the assay on PBMC it was 6.5 µM.

In the case of `COc1c(O)cc2c(c1O)C(=O)C(O)=C(C)C2=O` [DIONCOQUINONE E], the EC50 in assay [1] stood at 100 µM. For the compound `COc1ccc2c(c1)C(=O)C(O)=C(C)C2=O`, the EC50 in assay [1] was over 100 µM; with PBMC, 50 µM. The matching figures for `CC1=CC(=O)c2cc(O)ccc2C1=O`: 13 µM and 17 µM. As for `COc1cc2c(cc1OC)C(=O)C(O)=C(C)C2=O`, the EC50 in assay [1] is over 100 µM. On the same count and under the same terms, in the case of `COc1ccc2c(c1OC)C(=O)C(O)=C(C)C2=O` it was over 100 µM. Take `CC1=CC(=O)c2c(ccc(O)c2O)C1=O`: the EC50 worked out at 75 µM in assay [1] and 100 µM in the assay on PBMC. Take `CC1=C(O)C(=O)c2cc(O)c(O)cc2C1=O`: the EC50 in assay [1] was 52 µM.

Consider `N[C@@H](Cc1ccc(N(CCCl)CCCl)cc1)C(=O)O` [MELPHALAN], for which the EC50 in assay [1] turned out to be 2 µM; with PBMC, 3 µM. With `CC1=C(O)C(=O)c2c(cc(O)c(O)c2O)C1=O`, the results for the EC50 (in assay [1]; in the assay with PBMC) were 7 µM and 70 µM, respectively.

Turning to `COc1cc2c(c(OC)c1OC)C(=O)C=C(C)C2=O`, the EC50 in assay [1] is 8 µM; in the assay on PBMC, 7.5 µM. For `COC1=C(C)C(=O)c2cc(OC)c(O)c(O)c2C1=O` [DIONCOQUINONE D], in assay [1], the EC50 is 80 µM. Still for that read-out and setting: in the case of `COC1=C(C)C(=O)c2ccc(O)c(O)c2C1=O` it was over 100 µM; in that of `COc1cc2c(c(O)c1O)C(=O)C(O)=C(C)C2=O` [DIONCOQUINONE C], 14 µM. For the compound `CC1=C(O)C(=O)c2c(O)ccc(O)c2C1=O`, the EC50 in assay [1] is over 100 µM.

(Values after ChEMBL document CHEMBL1914341, “Anti-tumoral activities of dioncoquinones B and C and related naphthoquinones gained from total synthesis or isolation from plants” (Eur J Med Chem, 2011).)
